Key:
Rattus norvegicus [1] = experiment: Change in heart rate after 12 hours of dosing was measured in conscious normotensive male rats at a dose of 5 mg/kg administered intraperitoneally in 5 rats; format: functional; conditions: route intraperitoneal
Procedure, shortened: (§1)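 Heart rate was recorded electronically through the blood-pressure recorder during tail-cuff measurement in conscious normotensive male rats (250–300 g), restrained in Plexiglass tubes at 37 °C. Dosing was intraperitoneal, and change from the pre-dose rate was followed to 48 h.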

Rattus norvegicus [2] = experiment: Change in blood pressure after 6 hours of dosing was measured in conscious normotensive male rats at a dose of 5 mg/kg administered intraperitoneally in 5 rats; format: functional; conditions: route intraperitoneal
Procedure, shortened: (§2)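 Conscious normotensive male rats (250–300 g) were restrained in Plexiglass tubes kept at 37 °C. Systolic pressure was read indirectly at the tail root using a tail cuff and a sphygmomanometer with a crystal-microphone pulse pick-up. Dosing was intraperitoneal, and change from the pre-dose value was followed to 48 h.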

Mus musculus [3] = species: Mus musculus; experiment: Compound was evaluated for its lack of depresant effect on the CNS as measured by the forced coordinated motor activity on 10 mice; format: functional
Rattus norvegicus [4] = experiment: Change in heart rate after 24 hours of dosing was measured in conscious normotensive male rats at a dose of 5 mg/kg administered intraperitoneally in 5 rats; format: functional; conditions: route intraperitoneal; procedure, shortened: as §1
Rattus norvegicus [5] = experiment: Systolic blood pressure was measured prior to dosing in conscious normotensive male rats at a dose of 5 mg/kg administered intraperitoneally in 5 rats; format: functional; conditions: route intraperitoneal; procedure, shortened: as §2
Rattus norvegicus [6] = experiment: Change in blood pressure after 48 hours of dosing was measured in conscious normotensive male rats at a dose of 5 mg/kg administered intraperitoneally in 5 rats; format: functional; conditions: route intraperitoneal; procedure, shortened: as §2
[7] = Ratio of performance time under the effect and corresponding control performance time; format: functional
Procedure, shortened: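 Female mice (20–25 g), in groups of 10, were trained on a 3 cm rod at 15 rpm and tested 6 h after intraperitoneal dosing. The activity ratio is the group performance time under drug divided by the control group performance time.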

Rattus norvegicus [8] = experiment: Heart rate was measured prior to dosing in conscious normotensive male rats at a dose of 5 mg/kg administered intraperitoneally in 5 rats; format: functional; conditions: route intraperitoneal; procedure, shortened: as §1
Rattus norvegicus [9] = experiment: Change in heart rate after 48 hours of dosing was measured in conscious normotensive male rats at a dose of 5 mg/kg administered intraperitoneally in 5 rats; format: functional; conditions: route intraperitoneal; procedure, shortened: as §1
Rattus norvegicus [10] = experiment: Change in blood pressure after 18 hours of dosing was measured in conscious normotensive male rats at a dose of 5 mg/kg administered intraperitoneally in 5 rats; format: functional; conditions: route intraperitoneal; procedure, shortened: as §2
Rattus norvegicus [11] = experiment: Change in blood pressure after 24 hours of dosing was measured in conscious normotensive male rats at a dose of 5 mg/kg administered intraperitoneally in 5 rats; format: functional; conditions: route intraperitoneal; procedure, shortened: as §2
Rattus norvegicus [12] = experiment: Change in blood pressure after 3 hours of dosing was measured in conscious normotensive male rats at a dose of 5 mg/kg administered intraperitoneally in 5 rats; format: functional; conditions: route intraperitoneal; procedure, shortened: as §2
Rattus norvegicus [13] = experiment: Change in blood pressure after 12 hours of dosing was measured in conscious normotensive male rats at a dose of 5 mg/kg administered intraperitoneally in 5 rats; format: functional; conditions: route intraperitoneal; procedure, shortened: as §2
Mus musculus [14] = experiment: Lack of depressant effect on the CNS as measured by the forced coordinated motor activity on mice was expressed as time elapsed from dosing required to obtain maximum hypotensive or antihypertensive effect; format: functional, Central nervous system
Rattus norvegicus [15] = experiment: Change in heart rate after 3 hours of dosing was measured in conscious normotensive male rats at a dose of 5 mg/kg administered intraperitoneally in 5 rats; format: functional; conditions: route intraperitoneal; procedure, shortened: as §1
Rattus norvegicus [16] = experiment: Change in heart rate after 18 hours of dosing was measured in conscious normotensive male rats at a dose of 5 mg/kg administered intraperitoneally in 5 rats; format: functional; conditions: route intraperitoneal; procedure, shortened: as §1
Rattus norvegicus [17] = experiment: Change in heart rate after 6 hours of dosing was measured in conscious normotensive male rats at a dose of 5 mg/kg administered intraperitoneally in 5 rats; format: functional; conditions: route intraperitoneal; procedure, shortened: as §1

COC(=O)[C@H]1[C@H]2C[C@@H]3c4[nH]c5cc(OC)ccc5c4CCN3C[C@H]2C[C@@H](OC(=O)c2cc(OC)c(OC)c(OC)c2)[C@@H]1OC [RESERPINE]
Change in heart rate (Rattus norvegicus [1]): -40 | Change in BP (Rattus norvegicus [2]): -23 | Group performance time (Mus musculus [3]): 9 s | Change in heart rate (Rattus norvegicus [4]): -32 | BP (Rattus norvegicus [5]): 117 mmHg | Change in BP (Rattus norvegicus [6]): -7 | Activity ratio [7]: < 0.08 | Heart rate (Rattus norvegicus [8]): 364 beats min-1 | Change in heart rate (Rattus norvegicus [9]): -10 | Change in BP (Rattus norvegicus [10]): -10 | Change in BP (Rattus norvegicus [11]): -12 | Change in BP (Rattus norvegicus [12]): -18 | Change in BP (Rattus norvegicus [13]): -16 | Time (Mus musculus [14]): 6 h | Change in heart rate (Rattus norvegicus [15]): -34 | Change in heart rate (Rattus norvegicus [16]): -40 | Change in heart rate (Rattus norvegicus [17]): -44
